Assay results as given in paper PMC9585582 (ACS Bio & Med Chem Au, 2022).
Like-named read-outs stand apart in the source and are kept apart here.

Columns and labels:
[1] = test system: taxane binding site in living cells; conditions: read-out: Ki by confocal microscopy; cited from earlier work
[2] = test system: microtubules (taxane binding site) in living HeLa cells; assay: Competition binding assay with PB-GABA-Taxol in living HeLa cells; conditions: read-out: cellular Ki; PB-GABA-Taxol 1.5 μM, verapamil 100 μM, 37 °C, 4% FBS, 3 h, 60K cells/well
[3] = target: cross-linked microtubules; conditions: cited from earlier work; for Ki: read-out: biochemical Ki; for Kd: read-out: biochemical Kd
[4] = Cytotoxicity toward HeLa cells after 48 h by flow cytometry; format: cell-based; conditions: human
[5] = test system: microtubule network of HeLa cells; assay: Confocal microscopy of HeLa cells expressing mScarlet-α-Tubulin; format: cell-based; conditions: 1 h at 37 °C
Method in brief: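 HeLa cells transiently transfected to express mScarlet-α-tubulin. Live cells were treated with microtubule modulators for 1 h at 37 °C, and microtubule-network phenotypes were imaged by confocal microscopy.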

[6] = test system: microtubules in living HeLa cells; assay: Allosteric modulator assay with PB-GABA-Taxol in living HeLa cells; format: binding; conditions: allosteric modulator model; PB-GABA-Taxol 1.5 μM, verapamil 100 μM, 3 h, 37 °C
albumin = conditions: read-out: Kd for albumin; cited from earlier work
[7] = target: purified GDP-bound microtubules; conditions: cited from earlier work

C/C(=C\c1csc(C)n1)[C@@H]1C[C@@H]2O[C@]2(C)CCC[C@H](C)[C@H](O)[C@@H](C)C(=O)C(C)(C)[C@@H](O)CC(=O)N1 [ixabepilone]
Ki [1]: 7.6 ± 1.6 nM
Ki [2]: 10 nM

CO[C@H]1C(=O)[C@]2(C)[C@@H](OC)C[C@H]3OC[C@@]3(OC(C)=O)[C@H]2[C@H](OC(=O)c2ccccc2)[C@]2(O)C[C@H](OC(=O)[C@H](O)[C@@H](NC(=O)OC(C)(C)C)c3ccccc3)C(C)=C1C2(C)C [cabazitaxel]
Ki ([3]; ref 17): 7.4 ± 0.9 nM
Ki [2]: 6 nM

COc1cc2c(c(OC)c1OC)-c1ccc(OC)c(=O)cc1[C@@H](NC(C)=O)CC2 [colchicine]
IC50 at 48 h [4]: 20 ± 8 nM
fluorescent microtubule phenotype [5]: disrupted the microtubule network

COc1cc2cc(c1Cl)N(C)C(=O)C[C@H](OC(=O)[C@H](C)N(C)C(C)=O)[C@]1(C)O[C@H]1[C@H](C)[C@@H]1C[C@@](O)(NC(=O)O1)[C@H](OC)/C=C/C=C(\C)C2 [maytansine]
cooperativity factor α [6]: 0.21

CC(=O)O[C@H]1C(=O)[C@@]2(C)[C@H]([C@H](OC(=O)c3ccccc3)[C@]3(O)C[C@H](OC(=O)[C@H](O)[C@@H](NC(=O)c4ccccc4)c4ccccc4)C(C)=C1C3(C)C)[C@]1(OC(C)=O)CO[C@@H]1C[C@@H]2O [paclitaxel]
fluorescent microtubule phenotype [5]: enhanced the formation of long microtubule fibers
Kd ([3]; ref 65): 70 ± 0.6 nM
Kd ([3]; ref 66): 15 nM
Kd ([3]; ref 68): 50 nM
Ki ([3]; cross-linked microtubules): 27 ± 11 nM
Ki ([3]; ref 21): 31 nM
Ki ([3]; ref 67): 19 nM
Kd (albumin): 120 nM
Ki [2]: 22 nM

CC[C@]1(O)C[C@@H]2CN(CCc3c([nH]c4ccccc34)[C@@](C(=O)OC)(c3cc4c(cc3OC)N(C)[C@H]3[C@@](O)(C(=O)OC)[C@H](OC(C)=O)[C@]5(CC)C=CCN6CC[C@]43[C@@H]65)C2)C1 [vinblastine]
cooperativity factor α [6]: 0.18
Kd [7]: 190 to 1000 nM

CC(=O)O[C@@]12CO[C@@H]1C[C@H](O)[C@@]1(C)C(=O)[C@H](O)C3=C(C)[C@@H](OC(=O)[C@H](O)[C@@H](NC(=O)OC(C)(C)C)c4ccccc4)C[C@@](O)([C@@H](OC(=O)c4ccccc4)[C@H]21)C3(C)C [docetaxel]
Kd ([3]; ref 17): 6.8 ± 0.2 nM
Kd ([3]; ref 65): 25 ± 0.4 nM
Ki ([3]; cross-linked microtubules): 17 ± 6 nM
Ki [2]: 16 nM

CC(=O)O[C@H]1C(=O)[C@@]2(C)[C@H]([C@H](OC(=O)c3ccccc3)[C@]3(O)C[C@H](O)C(C)=C1C3(C)C)[C@]1(OC(C)=O)CO[C@@H]1C[C@@H]2O [baccatin III]
Kd ([3]; ref 21): 6700 ± 2000 nM
Ki [2]: 17000 ± 3000 nM
